From ChEMBL document CHEMBL4814016, “Balancing potency and basicity by incorporating fluoropyridine moieties: Discovery of a 1-amino-3,4-dihydro-2,6-naphthyridine BACE1 inhibitor that affords robust and sustained central Aβ reduction” (Eur J Med Chem, 2021)

Assays:
Beta-secretase 1 [1] = molecular target: T1, Beta-secretase 1 (Homo sapiens, UniProt P56817); assay: Inhibition of BACE1 in human SH-SY5Y cells expressing APP assessed as reduction in Abeta40 by HTRF assay; format: cell-based
How it was run: (§1)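 The figures are means of at least two determinations. BACE1 activity was measured with a biochemical HTRF assay on an APP-derived peptide substrate. In the cellular assay, secreted Aβ40 from SH-SY5Y neuroblastoma cells transfected with human APP was measured by HTRF, and the IC50 derived from it.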

[2] = Dissociation constant, pKa of compound by capillary electrophoresis; format: physicochemical
How it was run: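 pKa measured by capillary electrophoresis.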

Beta-secretase 1 [3] = molecular target: T1, Beta-secretase 1; assay: Inhibition of BACE1 (unknown origin) by HTRF assay; how it was run: as §1
hERG (KCNH2) = hERG (KCNH2) (Homo sapiens, UniProt Q12809); assay: Inhibition of human ERG at 5 uM by automated patch clamp assay relative to control
How it was run: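 hERG inhibition measured at 5 µM with an automated patch clamp assay.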

P-gp (MDR1, ABCB1) = P-gp (MDR1, ABCB1) (Homo sapiens, UniProt P08183); assay: Substrate activity at P-gp (unknown origin) transfected in LLC-PK1 cells expressing human MDR1 gene assessed as efflux ratio; format: ADME, cell-based
[4] = Plasma concentration in Beagle dog at 1 mg/kg, po measured after 3 hrs; format: ADME, organism-based, Canis lupus familiaris
How it was run: (§2)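 Beagle dogs, n = 3, were given 1 mg/kg orally as a suspension in 0.5% methylcellulose. Plasma and CSF drug concentrations were measured at 3, 7, 10 and 24 h. The CSF ratio is CSF concentration over unbound plasma concentration.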

[5] = Cmax in rat at 1 mg/kg, po; format: ADME, organism-based; set-up: route oral, dose 1 mg/kg; settings: in vivo
How it was run: (§3)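 Rats dosed orally at 1 mg/kg, n = 2. Plasma AUC, Cmax and Tmax were taken from the profile. Bioavailability was calculated against an iv dose of 0.5 mg/kg, n = 2.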

[6] = Fraction unbound in Beagle dog serum; format: ADME, cell-free, Canis lupus familiaris
How it was run: (§4)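 Fraction unbound measured in rat and dog serum.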

[7] = In vivo inhibition of amyloid beta in Beagle dog cerebrospinal fluid at 1 mg/kg, po measured after 10 hrs by ELISA; format: functional; settings: Canis lupus familiaris
How it was run: (§5)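 Beagle dogs, n = 3, received 1 mg/kg orally as a 0.5% methylcellulose suspension. Total Aβ in CSF was measured by ELISA at 10 and 24 h and expressed as % reduction.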

[8] = Plasma concentration in Beagle dog at 1 mg/kg, po measured after 10 hrs; format: ADME, organism-based, Canis lupus familiaris; how it was run: as §2
[9] = Ratio of drug level in Cerebrospinal fluid to plasma in Beagle dog at 1 mg/kg, po measured after 24 hrs; format: ADME, organism-based, Canis lupus familiaris, CSF/Plasma; how it was run: as §2
[10] = Drug concentration in Beagle dog cerebrospinal fluid at 1 mg/kg, po measured after 10 hrs; format: ADME, organism-based, Canis lupus familiaris; settings: read-out: Ct; how it was run: as §2
[11] = Volume of distribution at steady state in rat at 0.5 mg/kg, iv; format: ADME, organism-based; settings: in vivo, read-out: Vdss
How it was run: (§6)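 Single iv dose of 0.5 mg/kg in rats, n = 2. Total clearance and steady-state volume of distribution were taken from the plasma profile.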

[12] = Metabolic stability in rat liver microsomes assessed as parent compound remaining measured after 30 mins; format: ADME, Microsome; settings: read-out: Stabilty
How it was run: (§7)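 Parent compound remaining (%) measured after 30 min incubation in rat or dog liver microsomes.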

[13] = Metabolic stability in Beagle dog liver microsomes assessed as parent compound remaining measured after 30 mins; format: ADME, Canis lupus familiaris, Microsome; settings: read-out: Stabilty; how it was run: as §7
[14] = AUC in rat at 1 mg/kg, po; format: ADME, organism-based; set-up: dose 1 mg/kg; settings: in vivo; how it was run: as §3
[15] = Plasma concentration in Beagle dog at 1 mg/kg, po measured after 24 hrs; format: ADME, organism-based, Canis lupus familiaris; how it was run: as §2
[16] = Ratio of drug level in Beagle dog cerebrospinal fluid after 10 hrs to IC50 for inhibition of BACE1 in human SH-SY5Y cells expressing APP assessed as reduction in Abeta40 by HTRF assay; format: cell-based
How it was run: (§8)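 CSF drug concentration in dogs dosed orally at 1 mg/kg (0.5% methylcellulose suspension) at 10 and 24 h, divided by the cellular Aβ40 HTRF IC50 from SH-SY5Y cells expressing human APP.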

[17] = Oral bioavailability in rat at 1 mg/kg; format: ADME, organism-based; settings: in vivo; how it was run: as §3
[18] = Tmax in Beagle dog at 1 mg/kg, po; settings: in vivo
[19] = Cmax in Beagle dog at 1 mg/kg, po; settings: in vivo
[20] = In vivo inhibition of amyloid beta in Beagle dog cerebrospinal fluid at 1 mg/kg, po measured after 24 hrs by ELISA; format: functional; settings: Canis lupus familiaris; how it was run: as §5
[21] = Ratio of drug level in Cerebrospinal fluid to plasma in Beagle dog at 1 mg/kg, po measured after 10 hrs; format: ADME, organism-based, Canis lupus familiaris, CSF/Plasma; how it was run: as §2
[22] = AUC in Beagle dog at 1 mg/kg, po; settings: in vivo
[23] = Drug concentration in Beagle dog cerebrospinal fluid at 1 mg/kg, po measured after 24 hrs; format: ADME, organism-based, Canis lupus familiaris; settings: read-out: Ct; how it was run: as §2
[24] = Plasma concentration in Beagle dog at 1 mg/kg, po measured after 7 hrs; format: ADME, organism-based, Canis lupus familiaris; how it was run: as §2
[25] = Ratio of drug level in Beagle dog cerebrospinal fluid after 24 hrs to IC50 for inhibition of BACE1 in human SH-SY5Y cells expressing APP assessed as reduction in Abeta40 by HTRF assay; format: cell-based; how it was run: as §8
[26] = Fraction unbound in rat serum; format: ADME, cell-free; how it was run: as §4
[27] = Ratio of drug level in brain to plasma in rat at 0.5 mg/kg, iv; format: ADME, organism-based
How it was run: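 Rats given 0.5 mg/kg iv, n = 2. Result is the total brain-to-plasma concentration ratio (Kp).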

[28] = Clearance in rat at 0.5 mg/kg, iv; format: ADME, organism-based; settings: in vivo; how it was run: as §6
[29] = Tmax in rat at 1 mg/kg, po; format: ADME, organism-based; settings: in vivo; how it was run: as §3
Beta-secretase 1 [30] = molecular target: T1, Beta-secretase 1; assay: Inhibition of BACE1 (unknown origin)

P-gp (MDR1, ABCB1), sequence (P08183 whole entry): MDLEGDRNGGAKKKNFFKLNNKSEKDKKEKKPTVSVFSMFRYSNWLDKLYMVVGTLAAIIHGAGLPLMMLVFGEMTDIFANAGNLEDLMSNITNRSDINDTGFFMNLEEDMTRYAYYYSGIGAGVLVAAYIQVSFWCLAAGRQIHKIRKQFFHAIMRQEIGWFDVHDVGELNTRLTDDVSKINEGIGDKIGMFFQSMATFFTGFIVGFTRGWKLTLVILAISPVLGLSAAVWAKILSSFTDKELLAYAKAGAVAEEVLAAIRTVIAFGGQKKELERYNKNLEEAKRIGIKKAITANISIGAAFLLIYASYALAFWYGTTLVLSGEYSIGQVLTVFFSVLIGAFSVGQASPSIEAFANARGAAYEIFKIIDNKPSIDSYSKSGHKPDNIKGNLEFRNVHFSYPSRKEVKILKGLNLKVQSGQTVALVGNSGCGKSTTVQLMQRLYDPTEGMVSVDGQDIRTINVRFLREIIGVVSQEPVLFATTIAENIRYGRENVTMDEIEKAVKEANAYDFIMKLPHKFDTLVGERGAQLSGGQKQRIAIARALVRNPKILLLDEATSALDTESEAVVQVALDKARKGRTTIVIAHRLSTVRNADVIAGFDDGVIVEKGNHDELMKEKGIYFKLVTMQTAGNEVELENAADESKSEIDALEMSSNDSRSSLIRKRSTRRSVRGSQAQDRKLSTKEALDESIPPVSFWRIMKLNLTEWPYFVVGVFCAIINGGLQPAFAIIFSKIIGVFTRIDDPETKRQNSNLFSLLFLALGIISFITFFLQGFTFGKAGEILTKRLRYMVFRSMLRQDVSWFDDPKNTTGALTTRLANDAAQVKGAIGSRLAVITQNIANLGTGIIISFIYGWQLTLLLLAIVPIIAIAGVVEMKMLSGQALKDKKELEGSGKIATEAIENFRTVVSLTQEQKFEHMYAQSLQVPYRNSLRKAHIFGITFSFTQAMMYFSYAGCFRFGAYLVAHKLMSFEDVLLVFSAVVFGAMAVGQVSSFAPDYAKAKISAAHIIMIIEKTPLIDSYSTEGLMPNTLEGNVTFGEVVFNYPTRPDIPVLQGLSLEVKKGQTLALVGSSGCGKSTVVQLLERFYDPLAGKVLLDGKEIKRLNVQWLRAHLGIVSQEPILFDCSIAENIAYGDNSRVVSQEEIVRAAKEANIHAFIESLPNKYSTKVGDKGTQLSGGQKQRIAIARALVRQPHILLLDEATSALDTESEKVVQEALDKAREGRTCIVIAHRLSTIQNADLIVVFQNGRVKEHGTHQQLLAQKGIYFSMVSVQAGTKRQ
hERG (KCNH2), sequence (Q12809 whole entry): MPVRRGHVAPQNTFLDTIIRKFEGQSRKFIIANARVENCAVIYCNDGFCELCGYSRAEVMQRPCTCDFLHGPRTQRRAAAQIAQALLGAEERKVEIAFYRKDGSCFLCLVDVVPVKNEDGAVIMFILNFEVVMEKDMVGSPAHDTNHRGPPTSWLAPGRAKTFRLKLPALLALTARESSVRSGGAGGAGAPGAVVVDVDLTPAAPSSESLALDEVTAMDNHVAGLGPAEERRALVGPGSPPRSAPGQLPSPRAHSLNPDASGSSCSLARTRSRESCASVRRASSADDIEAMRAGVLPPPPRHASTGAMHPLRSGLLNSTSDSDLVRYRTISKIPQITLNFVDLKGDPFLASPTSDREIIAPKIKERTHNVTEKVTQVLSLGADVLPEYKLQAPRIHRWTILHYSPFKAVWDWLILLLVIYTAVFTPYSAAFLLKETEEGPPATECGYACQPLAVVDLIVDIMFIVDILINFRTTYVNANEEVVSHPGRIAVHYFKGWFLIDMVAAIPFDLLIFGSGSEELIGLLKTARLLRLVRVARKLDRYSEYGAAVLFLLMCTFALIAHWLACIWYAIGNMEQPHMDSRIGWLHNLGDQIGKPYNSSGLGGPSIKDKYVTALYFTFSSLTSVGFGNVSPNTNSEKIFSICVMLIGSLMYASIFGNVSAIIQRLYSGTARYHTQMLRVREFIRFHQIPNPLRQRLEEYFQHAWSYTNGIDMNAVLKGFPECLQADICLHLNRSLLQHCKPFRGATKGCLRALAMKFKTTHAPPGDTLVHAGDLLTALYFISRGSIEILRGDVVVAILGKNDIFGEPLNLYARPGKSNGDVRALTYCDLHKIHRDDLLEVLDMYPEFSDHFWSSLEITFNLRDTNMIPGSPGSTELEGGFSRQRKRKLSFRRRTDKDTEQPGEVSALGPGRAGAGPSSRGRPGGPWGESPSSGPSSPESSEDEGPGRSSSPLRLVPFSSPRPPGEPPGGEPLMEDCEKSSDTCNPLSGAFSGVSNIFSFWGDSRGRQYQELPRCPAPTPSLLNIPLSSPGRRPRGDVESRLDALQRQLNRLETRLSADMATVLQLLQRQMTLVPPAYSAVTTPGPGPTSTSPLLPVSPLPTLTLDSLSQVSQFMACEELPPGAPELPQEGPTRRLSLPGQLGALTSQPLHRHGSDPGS
T1 sequence (P56817 whole entry): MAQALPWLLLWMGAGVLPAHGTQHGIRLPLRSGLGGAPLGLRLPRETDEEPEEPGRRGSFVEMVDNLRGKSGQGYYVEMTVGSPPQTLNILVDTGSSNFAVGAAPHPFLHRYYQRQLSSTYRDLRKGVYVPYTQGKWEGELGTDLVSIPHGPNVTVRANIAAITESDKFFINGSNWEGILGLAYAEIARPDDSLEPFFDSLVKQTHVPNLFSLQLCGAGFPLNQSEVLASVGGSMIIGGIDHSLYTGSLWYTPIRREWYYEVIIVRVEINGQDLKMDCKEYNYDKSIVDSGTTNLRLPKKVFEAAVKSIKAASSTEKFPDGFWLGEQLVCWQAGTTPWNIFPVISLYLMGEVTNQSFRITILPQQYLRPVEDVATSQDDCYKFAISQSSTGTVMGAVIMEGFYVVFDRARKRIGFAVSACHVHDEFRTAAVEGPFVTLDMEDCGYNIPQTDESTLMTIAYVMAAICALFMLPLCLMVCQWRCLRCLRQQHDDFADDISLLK

CC1(c2cc(NC(=O)c3ccc(C#N)cn3)ccc2F)Cc2ncccc2C(N)=N1 (configuration not stated)
IC50 (Beta-secretase 1 [1]): 4.1 nM
pKa [2]: 9.4

CC1(c2cc(NC(=O)c3ccc(C#N)cn3)ccc2F)Cc2cncc(F)c2C(N)=N1 (configuration not stated)
IC50 (Beta-secretase 1 [1]): 11 nM
IC50 (Beta-secretase 1 [3]): 118 nM
pKa [2]: 7.3
inhibition at 5 µM (hERG (KCNH2)): 92%

CC1(c2cc(NC(=O)c3ccc(C#N)cn3)ccc2F)Cc2cnccc2C(N)=N1 (configuration not stated)
efflux ratio (P-gp (MDR1, ABCB1)): 37
IC50 (Beta-secretase 1 [1]): 1.5 nM
IC50 (Beta-secretase 1 [3]): 21 nM
pKa [2]: 9
inhibition at 5 µM (hERG (KCNH2)): 85%

CC1(c2cc(NC(=O)c3ccc(C#N)cn3)ccc2F)Cc2c(F)cncc2C(N)=N1 (configuration not stated)
efflux ratio (P-gp (MDR1, ABCB1)): 13
IC50 (Beta-secretase 1 [1]): 0.25 nM
IC50 (Beta-secretase 1 [3]): 12 nM
pKa [2]: 7.6
inhibition at 5 µM (hERG (KCNH2)): 72%

CC1(c2cc(NC(=O)c3ccc(C#N)cn3)ccc2F)Cc2c(ccnc2F)C(N)=N1 (configuration not stated)
IC50 (Beta-secretase 1 [1]): 0.36 nM
IC50 (Beta-secretase 1 [3]): 14 nM

C[C@@]1(c2cc(NC(=O)c3ccc(C#N)cn3)ccc2F)Cc2c(ccnc2F)C(N)=N1
efflux ratio (P-gp (MDR1, ABCB1)): 13
IC50 (Beta-secretase 1 [1]): 0.41 nM
concentration at 3 h [4]: 72 ng/mL
Cmax [5]: 9 ng/mL
fraction unbound [6]: 0.14
inhibition in vivo at 1 mg/kg [7]: 49%
concentration at 10 h [8]: 64 ng/mL
Kp at 24 h [9]: 0.083
concentration at 10 h [10]: 0.56 ng/mL
IC50 (Beta-secretase 1 [3]): 9.1 nM
Vd [11]: 14 L/kg
remaining at 0.5 h [12]: 22%
pKa [2]: 8.2
remaining at 0.5 h [13]: 93%
AUC [14]: 122 ng·h/mL
concentration at 24 h [15]: 47 ng/mL
Ratio [16]: 3.3
bioavailability [17]: 33%
Tmax [18]: 4.3 h
Cmax [19]: 78 ng/mL
inhibition in vivo at 1 mg/kg [20]: 47%
Kp at 10 h [21]: 0.07
AUC [22]: 3890 ng·h/mL
inhibition at 5 µM (hERG (KCNH2)): 88%
concentration at 24 h [23]: 0.52 ng/mL
concentration at 7 h [24]: 65 ng/mL
Ratio [25]: 3
fraction unbound [26]: 0.15
Kp [27]: 0.28
clearance [28]: 45 mL/min/kg
Tmax [29]: 4 h

CC1(c2cc(NC(=O)c3ccc(C#N)cn3)ccc2F)Cc2ccncc2C(N)=N1 (configuration not stated)
IC50 (Beta-secretase 1 [1]): 1.3 nM
IC50 (Beta-secretase 1 [3]): 8.1 nM
pKa [2]: 9.5
inhibition at 5 µM (hERG (KCNH2)): 83%

CC1(c2cc(NC(=O)c3ccc(C#N)cn3)ccc2F)N=C(N)c2ccccc2O1 (configuration not stated)
IC50 (Beta-secretase 1 [30]): 82 nM

CC1(c2cc(NC(=O)c3ccc(C#N)cn3)ccc2F)Cc2cccnc2C(N)=N1 (configuration not stated)
IC50 (Beta-secretase 1 [1]): 26 nM
IC50 (Beta-secretase 1 [3]): 394 nM
pKa [2]: 9.8
